Results taken from ChEMBL document CHEMBL1177718, “Phosphoramidate ProTides of 2'-C-methylguanosine as highly potent inhibitors of hepatitis C virus. Study of their in vitro and in vivo properties” (J Med Chem, 2010).

How the values were obtained:
[1] = tested on: Plasma; assay: Dose normalized AUC in ICR mouse plasma at 50 mg/kg, po by LC-MS/MS analysis; assay type: ADME, organism-based; set-up: dose 50 mg/kg, route oral; details: in vivo
[2] = tested on: Liver; assay: AUC (0 to 6 hrs) in ICR mouse liver at 50 mg/kg, po by LC-MS/MS analysis; assay type: ADME, organism-based; set-up: time < 6 hr, dose 50 mg/kg, route oral; details: in vivo
[3] = tested on: Liver; assay: Dose normalized AUC in ICR mouse liver at 50 mg/kg, po by LC-MS/MS analysis; assay type: ADME, organism-based; set-up: dose 50 mg/kg, route oral; details: in vivo
[4] = Metabolic stability in dog intestine S9 fraction assessed as compound remaining at 10 uM after 60 mins by HPLC analysis in absence of NADP; assay type: ADME, tissue-based, Canis lupus familiaris; details: read-out: Stability
In short: (§1)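 Liver or intestinal S9 at final 1 mg/mL in 50 mM potassium phosphate, with or without NADPH-regenerating system (1.3 mM NADP, 3.3 mM glucose-6-phosphate, 0.4 U/mL G6PDH, 3.3 mM MgCl₂); 10 min preincubation at 37 °C; compound at final 10 μM; samples at start and 60 min quenched in cold acetonitrile, centrifuged, HPLC; % parent remaining.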

[5] = Metabolic stability in human intestine S9 fraction assessed as compound remaining at 10 uM after 60 mins by HPLC analysis in presence of NADP; assay type: ADME, tissue-based; details: read-out: Stability; in short: as §1
[6] = Metabolic stability in human intestine S9 fraction assessed as compound remaining at 10 uM after 60 mins by HPLC analysis in absence of NADP; assay type: ADME, tissue-based; details: read-out: Stability; in short: as §1
[7] = Metabolic stability in dog intestine S9 fraction assessed as compound remaining at 10 uM after 60 mins by HPLC analysis in presence of NADP; assay type: ADME, tissue-based, Canis lupus familiaris; details: read-out: Stability; in short: as §1
[8] = Metabolic stability in dog liver S9 fraction assessed as compound remaining at 10 uM after 60 mins by HPLC analysis in absence of NADP; assay type: ADME, subcellular, Canis lupus familiaris; details: read-out: Stability; in short: as §1
[9] = Metabolic stability in dog liver S9 fraction assessed as compound remaining at 10 uM after 60 mins by HPLC analysis in presence of NADP; assay type: ADME, subcellular, Canis lupus familiaris; details: read-out: Stability; in short: as §1
[10] = Metabolic stability in mouse plasma assessed as compound remaining at 1 ug/ml after 30 mins; assay type: ADME, cell-free; details: read-out: Stability
[11] = Cytotoxicity against human HuH7 cells after 72 hrs by celltiter-glo assay; assay type: cell-based, Huh-7
In short: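 Replicon 1b Huh7 cells seeded 2 × 10⁴/well; after 24 h, 11 serial 2× dilutions from 100 μM (three repeats each) with no-compound control; 72 h at 37 °C, CO₂, log-phase growth; viability by CellTiter-Glo luminescence; CC₅₀ = concentration giving 50% signal.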

[12] = tested on: Hepatitis C virus; assay: Antiviral activity against HCV1b infected in human HuH7 cells assessed as inhibition of viral replication after 48 hrs by luciferase reporter gene assay; assay type: functional, organism-based, Hepacivirus hominis; details: genotype 1b, Huh-7, 48 h
In short: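 Huh7 cells carrying genotype 1b bicistronic subgenomic replicon, seeded 2 × 10⁴/well without G-418; compounds added 18-24 h later, 48 h exposure; 3× or 4× serial dilutions over 0.0001-10 μM in triplicate/quadruplicate; Renilla luciferase read-out versus untreated cells; EC₅₀ by four-parameter sigmoidal nonlinear regression; at least three independent assays.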

[13] = Metabolic stability in human liver S9 fraction assessed as compound remaining at 10 uM after 60 mins by HPLC analysis in absence of NADP; assay type: ADME, subcellular; details: read-out: Stability; in short: as §1
[14] = Metabolic stability in human liver S9 fraction assessed as compound remaining at 10 uM after 60 mins by HPLC analysis in presence of NADP; assay type: ADME, subcellular; details: read-out: Stability; in short: as §1
[15] = Metabolic stability in cynomolgus monkey liver S9 fraction assessed as compound remaining at 10 uM after 60 mins by HPLC analysis in presence of NADP; assay type: ADME, subcellular, Macaca fascicularis; details: read-out: Stability; in short: as §1
[16] = Metabolic stability in cynomolgus monkey liver S9 fraction assessed as compound remaining at 10 uM after 60 mins by HPLC analysis in absence of NADP; assay type: ADME, subcellular, Macaca fascicularis; details: read-out: Stability; in short: as §1
[17] = Metabolic stability in cynomolgus monkey intestine S9 fraction assessed as compound remaining at 10 uM after 60 mins by HPLC analysis in presence of NADP; assay type: ADME, tissue-based, Macaca fascicularis; details: read-out: Stability; in short: as §1
[18] = Metabolic stability in cynomolgus monkey intestine S9 fraction assessed as compound remaining at 10 uM after 60 mins by HPLC analysis in absence of NADP; assay type: ADME, tissue-based, Macaca fascicularis; details: read-out: Stability; in short: as §1
[19] = Metabolic stability in rat liver S9 fraction assessed as compound remaining at 10 uM after 60 mins by HPLC analysis in presence of NADP; assay type: ADME, subcellular; details: read-out: Stability
In short: (§2)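 Rat liver or intestinal S9 at 1 mg/mL final in 50 mM potassium phosphate, with or without NADPH-regenerating system (final 1.3 mM NADP, 3.3 mM glucose-6-phosphate, 0.4 U/mL G6P dehydrogenase, 3.3 mM MgCl2). Preincubated 10 min at 37 °C with shaking, started with compound at 10 μM final. Samples taken at 0 and 60 min, quenched in cold acetonitrile, centrifuged, and parent disappearance measured by HPLC.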

[20] = Metabolic stability in rat liver S9 fraction assessed as compound remaining at 10 uM after 60 mins by HPLC analysis in absence of NADP; assay type: ADME, subcellular; details: read-out: Stability; in short: as §2
[21] = Metabolic stability in rat intestine S9 fraction assessed as compound remaining at 10 uM after 60 mins by HPLC analysis in presence of NADP; assay type: ADME, tissue-based; details: read-out: Stability; in short: as §2
[22] = Metabolic stability in rat intestine S9 fraction assessed as compound remaining at 10 uM after 60 mins by HPLC analysis in absence of NADP; assay type: ADME, tissue-based; details: read-out: Stability; in short: as §2
[23] = Cmax in ICR mouse plasma at 50 mg/kg, po by LC-MS/MS analysis; assay type: ADME, organism-based; set-up: dose 50 mg/kg, route oral
[24] = Metabolic stability in mouse plasma assessed as compound remaining at 1 ug/ml after 4 hrs; assay type: ADME, cell-free; details: read-out: Stability
[25] = Metabolic stability in cynomolgus monkey liver S9 fraction assessed as compound remaining at 10 uM after 30 mins by HPLC analysis in presence of NADP; assay type: ADME, subcellular, Macaca fascicularis; details: read-out: Stability
[26] = Metabolic stability in cynomolgus monkey liver S9 fraction assessed as compound remaining at 10 uM after 30 mins by HPLC analysis in absence of NADP; assay type: ADME, subcellular, Macaca fascicularis; details: read-out: Stability
[27] = Metabolic stability in cynomolgus monkey intestine S9 fraction assessed as compound remaining at 10 uM after 30 mins by HPLC analysis in presence of NADP; assay type: ADME, tissue-based, Macaca fascicularis; details: read-out: Stability
[28] = Metabolic stability in cynomolgus monkey intestine S9 fraction assessed as compound remaining at 10 uM after 30 mins by HPLC analysis in absence of NADP; assay type: ADME, tissue-based, Macaca fascicularis; details: read-out: Stability
[29] = Metabolic stability in human liver S9 fraction assessed as compound remaining at 10 uM after 30 mins by HPLC analysis in presence of NADP; assay type: ADME, subcellular; details: read-out: Stability
[30] = Metabolic stability in human liver S9 fraction assessed as compound remaining at 10 uM after 30 mins by HPLC analysis in absence of NADP; assay type: ADME, subcellular; details: read-out: Stability
[31] = Metabolic stability in human intestine S9 fraction assessed as compound remaining at 10 uM after 30 mins by HPLC analysis in presence of NADP; assay type: ADME, tissue-based; details: read-out: Stability
[32] = Metabolic stability in human intestine S9 fraction assessed as compound remaining at 10 uM after 30 mins by HPLC analysis in absence of NADP; assay type: ADME, tissue-based; details: read-out: Stability

Row | Compound | AUC [1] | AUC [2] | AUC [3] | remaining at 1 h, 10 µM [4] | remaining at 1 h, 10 µM [5] | remaining at 1 h, 10 µM [6] | remaining at 1 h, 10 µM [7] | remaining at 1 h, 10 µM [8] | remaining at 1 h, 10 µM [9] | remaining at 0.5 h, 1 ug/ml [10] | CC50 at 72 h [11] | EC50 [12] | remaining at 1 h, 10 µM [13] | remaining at 1 h, 10 µM [14] | remaining at 1 h, 10 µM [19] | remaining at 1 h, 10 µM [20] | remaining at 1 h, 10 µM [21] | remaining at 1 h, 10 µM [22] | Cmax [23] | further results
1 | C[C@H](NP(=O)(OC[C@H]1O[C@@H](n2cnc3c(=O)[nH]c(N)nc32)[C@](C)(O)[C@@H]1O)Oc1cccc2ccccc12)C(=O)OCC(C)(C)C (stereo partly drawn) | 38 ng·h/mL | 1584 ng·h/g | 32 ng·h/g | 56% | 28% | 49% | 42% | 87% | 49% | 0.3% | > 100000 nM | 57 nM | 59% | 7% | 5% | 31% | 57% | 86% | 262 ng/mL | remaining at 1 h, 10 µM [15]: 16%; remaining at 1 h, 10 µM [16]: 88%; remaining at 1 h, 10 µM [17]: 20%; remaining at 1 h, 10 µM [18]: 68%
2 | CC(C)[C@H](NP(=O)(OC[C@H]1O[C@@H](n2cnc3c(=O)[nH]c(N)nc32)[C@](C)(O)[C@@H]1O)Oc1cccc2ccccc12)C(=O)OCc1ccccc1 (stereo partly drawn) | 40 ng·h/mL | 1940 ng·h/g | 97 ng·h/g | 72% | 24% | 70% | 56% | 75% | 56% | 89% | > 100000 nM | 760 nM | 78% | 0% | 8% | 62% | 65% | 81% | 504 ng/mL | remaining at 4 h, 1 ug/ml [24]: 66%; remaining at 0.5 h, 10 µM [25]: 0%; remaining at 0.5 h, 10 µM [26]: 77%; remaining at 0.5 h, 10 µM [27]: 25%; remaining at 0.5 h, 10 µM [28]: 77%
3 | CC(C)C[C@H](NP(=O)(OC[C@H]1O[C@@H](n2cnc3c(=O)[nH]c(N)nc32)[C@](C)(O)[C@@H]1O)Oc1cccc2ccccc12)C(=O)OCc1ccccc1 (stereo partly drawn) |  |  |  | 33% |  |  | 12% | 48% | 14% | 2% | > 50000 nM | 120 nM |  |  |  |  |  |  |  | remaining at 0.5 h, 10 µM [29]: 0%; remaining at 0.5 h, 10 µM [30]: 44%; remaining at 0.5 h, 10 µM [31]: 8%; remaining at 0.5 h, 10 µM [32]: 28%
